From ChEMBL document CHEMBL3120089, “Indoloditerpenes from a marine-derived fungal strain of Dichotomomyces cejpii with antagonistic activity at GPR18 and cannabinoid receptors” (J Nat Prod, 2014)
Active and inactive are the calls of the source. No cut-off for these calls is given here.

Experiments:
[1] = molecular target: T1, N-arachidonyl glycine receptor (Homo sapiens, UniProt Q14330); assay: Antagonist activity at human GPR18 expressed in CHO cells assessed as inhibition of […] uM THC-mediated beta-arrestin recruitment after 90 mins by beta-galactosidase reporter gene assay; format: cell-based
T1 sequence (Q14330 whole entry): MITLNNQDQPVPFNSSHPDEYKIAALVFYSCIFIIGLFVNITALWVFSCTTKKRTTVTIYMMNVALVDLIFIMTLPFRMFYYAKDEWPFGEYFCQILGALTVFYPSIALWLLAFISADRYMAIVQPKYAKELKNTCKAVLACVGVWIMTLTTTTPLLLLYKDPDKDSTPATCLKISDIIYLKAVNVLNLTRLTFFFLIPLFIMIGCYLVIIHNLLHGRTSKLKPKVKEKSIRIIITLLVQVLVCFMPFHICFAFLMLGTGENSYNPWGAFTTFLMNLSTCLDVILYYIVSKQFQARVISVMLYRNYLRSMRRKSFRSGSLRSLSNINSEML

Cannabinoid receptor 1 = Cannabinoid receptor 1 (Homo sapiens, UniProt P21554); assay: Displacement of [3H]-CP55940 from human CB1 receptor expressed in CHO cells; format: cell-based; conditions: for inhibition: concentration not given here
Cannabinoid receptor 1, sequence (P21554 whole entry): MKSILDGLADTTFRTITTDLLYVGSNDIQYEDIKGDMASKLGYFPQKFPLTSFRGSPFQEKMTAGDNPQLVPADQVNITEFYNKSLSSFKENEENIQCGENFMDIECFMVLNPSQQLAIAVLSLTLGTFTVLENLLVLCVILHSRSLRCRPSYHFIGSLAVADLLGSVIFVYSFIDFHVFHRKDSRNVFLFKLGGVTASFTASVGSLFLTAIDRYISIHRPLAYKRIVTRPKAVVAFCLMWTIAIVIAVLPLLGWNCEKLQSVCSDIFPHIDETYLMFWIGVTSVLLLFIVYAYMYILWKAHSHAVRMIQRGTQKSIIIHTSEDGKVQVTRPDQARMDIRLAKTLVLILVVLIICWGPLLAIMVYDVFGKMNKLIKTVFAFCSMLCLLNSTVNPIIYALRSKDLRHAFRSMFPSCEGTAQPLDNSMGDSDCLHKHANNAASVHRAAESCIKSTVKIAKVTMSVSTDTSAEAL
Method in brief: (§1)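 Competition binding against agonist radioligand [3H]CP55,940 at CB1 or CB2 receptors. Compound stocks in DMSO, final DMSO 2.5%. Ki from concentration–inhibition curves; three independent experiments in duplicate.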

Cannabinoid receptor 2 [2] = molecular target: T2, Cannabinoid receptor 2 (Homo sapiens, UniProt P34972); assay: Displacement of [3H]-CP55940 from human CB2 receptor expressed in CHO cells; format: cell-based; method in brief: as §1
T2 sequence (P34972 whole entry): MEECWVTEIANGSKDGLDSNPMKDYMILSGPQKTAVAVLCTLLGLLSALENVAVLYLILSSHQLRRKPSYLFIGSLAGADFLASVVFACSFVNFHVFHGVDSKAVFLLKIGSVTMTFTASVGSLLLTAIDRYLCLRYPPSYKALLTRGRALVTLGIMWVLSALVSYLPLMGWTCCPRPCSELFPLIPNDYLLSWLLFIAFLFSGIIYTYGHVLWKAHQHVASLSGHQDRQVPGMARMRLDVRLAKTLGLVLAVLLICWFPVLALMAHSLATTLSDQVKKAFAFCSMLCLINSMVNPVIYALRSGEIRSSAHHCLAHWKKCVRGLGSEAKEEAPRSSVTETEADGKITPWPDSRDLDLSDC

[3] = molecular target: T3, G-protein coupled receptor 55 (Homo sapiens, UniProt Q9Y2T6); assay: Antagonist activity at human GPR55 expressed in CHO cells assessed as inhibition of LPI-mediated beta-arrestin recruitment at 10 uM after 90 mins by beta-galactosidase reporter gene assay relative to control; format: cell-based
T3 sequence (Q9Y2T6 whole entry): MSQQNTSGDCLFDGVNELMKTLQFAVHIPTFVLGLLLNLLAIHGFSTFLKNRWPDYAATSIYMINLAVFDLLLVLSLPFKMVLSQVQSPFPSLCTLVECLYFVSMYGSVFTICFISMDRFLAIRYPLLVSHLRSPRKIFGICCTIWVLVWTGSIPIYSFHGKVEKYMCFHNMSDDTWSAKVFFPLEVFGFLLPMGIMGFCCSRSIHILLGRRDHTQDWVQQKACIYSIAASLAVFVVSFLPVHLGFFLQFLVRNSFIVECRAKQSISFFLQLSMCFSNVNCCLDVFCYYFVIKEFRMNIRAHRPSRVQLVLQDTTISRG
Method in brief: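 PathHunter β-galactosidase β-arrestin assay in CHO cells stably expressing GPR55. Cells incubated 24 h at 37 °C before use. Screening at 10 μM compound against 1 μM LPI, 90 min at 37 °C. Chemiluminescent Galacton-Star detection for 60 min at rt. Result given as % inhibition; three independent experiments in duplicate.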

[4] = molecular target: T3, G-protein coupled receptor 55; assay: Antagonist activity at human GPR55 expressed in CHO cells assessed as inhibition of LPI-mediated beta-arrestin recruitment after 90 mins by beta-galactosidase reporter gene assay; format: cell-based
Method in brief: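 CHO cells stably expressing GPR55; PathHunter β-galactosidase complementation. 20,000 cells/well seeded in Opti-MEM with 2% FCS and selection antibiotics, 24 h at 37 °C. Compounds added in PBS with 10% DMSO and 0.1% BSA, 90 min at 37 °C, against a constant 1 μM LPI. Galacton-Star/Emerald-II lysis reagent for 60 min at rt, then luminescence read. IC50 from three independent experiments in duplicate.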

L6 = assay: Cytotoxicity against rat L6 cells assessed as growth inhibition after 70 hrs by Alamar Blue assay; format: cell-based; conditions: L6, 70 h
Cannabinoid receptor 2 [5] = molecular target: T2, Cannabinoid receptor 2; assay: Antagonist activity at human CB2 receptor expressed in CHO cells assessed as inhibition of forskolin-induced cAMP accumulation incubated for 5 mins followed by forskolin challenge measured after 15 mins by liquid scintillation counting analysis in presence of [3H]cAMP; format: functional, cell-based
Method in brief: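 CHO cells stably expressing human CB2; adenylate cyclase inhibition measured as intracellular cAMP, quantified by a cAMP competition binding assay; three independent experiments in duplicate.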

[6] = Solubility of the compound in water; format: physicochemical; conditions: buffer
[7] = molecular target: T1, N-arachidonyl glycine receptor; assay: Inverse agonist activity at human GPR18 expressed in CHO cells assessed as inhibition of 7.5 uM THC-mediated beta-arrestin recruitment after 90 mins by beta-galactosidase reporter gene assay; format: cell-based

SMILES	IC50 [1]	Ki (Cannabinoid receptor 1)	Ki (Cannabinoid receptor 2 [2])	inhibition [3]	IC50 [4]	IC50 (L6)	inhibition (Cannabinoid receptor 2 [5])	inhibition (Cannabinoid receptor 1)	solubility [6]	IC50 [7]	inhibition (Cannabinoid receptor 2 [2]; concentration not given here)
CC(C)=CCC[C@]1(C)[C@@H](O)CC[C@@]2(C)[C@H]1CC[C@H]1Cc3c([nH]c4ccccc34)[C@@]12C [EMINDOLE SB]	> 10 µM	7.05 µM	2.24 µM	12%	> 10 µM	–	–	–	–	–	–
CC(C)=CCC[C@]1(C)[C@@H](O[C@@H]2O[C@H](CO)[C@@H](O)[C@H](O)[C@@H]2O)CC[C@@]2(C)[C@H]1CC[C@H]1Cc3c([nH]c4ccccc34)[C@@]12C	> 10 µM	10.6 µM	10.6 µM	13%	> 10 µM	58 µM	Active	30%	soluble	–	–
CC(C)=C[C@H]1C[C@]2(C)[C@H](CC[C@@]3(C)[C@H]2CC[C@H]2Cc4c([nH]c5ccccc45)[C@@]23C)O1	–	4.4 µM	4.76 µM	0%	> 10 µM	–	–	–	–	9.91 µM	–
COC(C)(C)/C=C/C[C@]1(C)[C@@H](O)CC[C@@]2(C)[C@H]1CC[C@H]1Cc3c([nH]c4ccccc34)[C@@]12C	–	> 10 µM	> 10 µM	31%	> 10 µM	–	–	39%	–	13.4 µM	33%
